This is an account of results in ChEMBL document CHEMBL2440065, “Identification of a novel benzoxazolone derivative as a selective, orally active 18 kDa translocator protein (TSPO) ligand” (J Med Chem, 2013).

Structures are written as SMILES. In brackets after ≈: the same amount, converted by molar mass. Activity calls are given as the source filed them. The rule behind the calls is not given here. A value given as a limit tells only on which side of the number the result lay.

A short description of data set [1]: Solubility of the compound at pH 2.5 by HPLC analysis. Conditions: buffer. The class given is physicochemical. The method, boiled down: (§1)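 Compound (1 mg) shaken in 0.4 mL buffered solution at pH 7.4 or pH 2.5, then centrifuged; dissolved compound in the supernatant quantified by HPLC.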
Data set [2] in a line: Solubility of the compound at pH 7.4 by HPLC analysis. The class given is physicochemical. Conditions: buffer. In short, it runs like this: as §1
The nature of data set [3]: Metabolic stability in rat liver S9 fraction assessed as compound remaining at 1 uM after 30 mins in presence of NADPH. In kind it is ADME, subcellular. Conditions: read-out: Stability.
Data set [4] is filed under the species Rattus norvegicus. Kind of data set: Displacement of [3H]flumazenil from Sprague-Dawley rat cerebral cortex CBR at 10 uM after 1 hr by liquid scintillation counting analysis. In kind it is tissue-based.
In data set [5] the target is Translocator protein (Rattus norvegicus, UniProt P16257). Briefly: Displacement of [3H]PK11195 from Sprague-Dawley rat kidney TSPO after 1 hr by liquid scintillation counting analysis. A general note: Displacement assays read how much labelled ligand stays bound in the presence of the test substance.
Data set [6] in a line: Solubility of the compound at pH 6.8. The class given is physicochemical. Conditions: buffer. In short, it runs like this: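 Solubility measured in pH 6.8 buffer containing bile acids; compound tested as free base and as HCl salt.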
Data set [7] in a line: Displacement of [3H]batrachotoxin from rat brain sodium channel site 2. The class given is tissue-based.
Data set [8] addresses CYP2C19 (Homo sapiens, UniProt P33261). Briefly: Inhibition of CYP2C19 (unknown origin) at 1 uM. In kind it is ADME.
Data set [9] relates to Rattus norvegicus. Kind of data set: Anxiolytic-like activity in Sprague-Dawley rat vogel conflict model at 3 mg/kg, po after 1 hr. In kind it is functional, organism-based. Details: dose 3 mg/kg.
The species named for data set [10] is Rattus norvegicus. Kind of data set: Displacement of [3H]batrachotoxin from rat brain sodium channel site 2 at 10 uM relative to control. The class given is tissue-based.

Translocator protein, sequence (P16257 whole entry, looked up): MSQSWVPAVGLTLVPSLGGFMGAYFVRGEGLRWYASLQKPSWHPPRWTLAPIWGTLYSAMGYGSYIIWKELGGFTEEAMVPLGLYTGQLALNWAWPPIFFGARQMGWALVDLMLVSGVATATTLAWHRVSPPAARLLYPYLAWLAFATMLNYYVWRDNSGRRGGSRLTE
CYP2C19, sequence (P33261 whole entry): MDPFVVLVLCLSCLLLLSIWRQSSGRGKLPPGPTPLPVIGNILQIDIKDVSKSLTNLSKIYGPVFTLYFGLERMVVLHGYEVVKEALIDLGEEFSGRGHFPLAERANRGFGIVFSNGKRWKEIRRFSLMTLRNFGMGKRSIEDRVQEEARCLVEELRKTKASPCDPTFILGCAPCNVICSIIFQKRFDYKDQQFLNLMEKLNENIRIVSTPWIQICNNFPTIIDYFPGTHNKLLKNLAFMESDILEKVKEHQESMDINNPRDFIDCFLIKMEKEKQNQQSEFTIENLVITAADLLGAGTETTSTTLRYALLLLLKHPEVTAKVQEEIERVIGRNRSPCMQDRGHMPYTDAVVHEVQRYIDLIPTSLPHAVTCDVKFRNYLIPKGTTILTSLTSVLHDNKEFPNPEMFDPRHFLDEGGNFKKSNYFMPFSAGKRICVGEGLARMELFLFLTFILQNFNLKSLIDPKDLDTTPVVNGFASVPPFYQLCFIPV

For `CN(C(=O)Cn1c(=O)oc2ccc(-c3ccccc3)cc21)c1ccccc1`, the concentration in solution in [1] (solubility) was 1 µg/mL (≈ 2.79 µM).
For the compound `CN(C(=O)Cn1c(=O)oc2ccc(-c3cccnc3)cc21)c1ccccc1`, in data set [2], the solubility stood at 5 µg/mL (≈ 13.9 µM).
For the compound `CN(C(=O)Cn1c(=O)oc2ccc(-c3ccc(C(F)(F)F)cc3)cc21)c1cccnc1`, the solubility in data set [1] and in data set [2] was < 1 µg/mL in each case. The remaining at 0.5 h, 1 µM in data set [3] turned out to be 24%. The inhibition in [4] is 6%. This compound also showed a Ki in data set [5] of 9.8 nM.
For the compound `CN(C(=O)Cn1c(=O)oc2ccc(-c3ccc(OC(F)(F)F)cc3)cc21)c1cccnc1` [listing 1 of 2 here], the solubility in data set [6] was 20 µg/mL (≈ 45.1 µM); in data set [1], 4 µg/mL (≈ 9.02 µM); in data set [2], < 1 µg/mL. In data set [7], this compound showed an IC50 of 700 nM. In data set [3], the remaining at 0.5 h, 1 µM came out at 32%. In data set [5], this compound displayed a Ki of 4.9 nM.
As to `CN(C(=O)Cn1c(=O)oc2ccc(-c3ccncc3)cc21)c1ccc(C(F)(F)F)cc1`, the solubility is > 1000 µg/mL in data set [1] and 3 µg/mL (≈ 7.02 µM) in data set [2]. For the same compound, the remaining at 0.5 h, 1 µM in data set [3] is 35%. In addition, the inhibition in [4] was found to be 0%. The compound also had a Ki in data set [5] of 6.6 nM. The inhibition at 1 µM in [8] was found to be 73%.
On to `CN(C(=O)Cn1c(=O)oc2ccc(-c3ccc(OC(F)(F)F)cc3)cc21)c1cccnc1` [listing 2 of 2 here], for which the inhibition in [4] amounted to 0%; in data set [10], 108%. Further, the result in [9] was Active.
Turning to `CN(C(=O)Cn1c(=O)oc2ccc(-c3ccc(C(F)(F)F)cc3)cc21)c1ccccc1`, the solubility in data set [1] and in data set [2] was < 1 µg/mL throughout.
On to `COc1ccc(N(C)C(=O)Cn2c(=O)oc3ccc(-c4cccnc4)cc32)cc1`, for which, in data set [3], the remaining at 0.5 h, 1 µM was determined as 9%. Further, in [4], the inhibition stood at 0%. The compound further returned a Ki in data set [5] of 19 nM.
Regarding `CN(C(=O)Cn1c(=O)oc2ccc(-c3ccccc3)cc21)c1ccccn1`, the results for the solubility in [1] and in [2] were 3 µg/mL (≈ 8.35 µM) and 1 µg/mL (≈ 2.78 µM), respectively.
With `CCN(C(=O)Cn1c(=O)oc2ccc(-c3ccncc3)cc21)c1ccccc1`, the values for the solubility in data set [1] and in data set [2] were 860 µg/mL (≈ 2300 µM) and 2 µg/mL (≈ 5.36 µM), respectively. For the same compound, the remaining at 0.5 h, 1 µM in data set [3] amounted to 24%. In addition, the inhibition in data set [4] is 5%. Also, affinity in data set [5] was put at a Ki of 3 nM. In [8], the inhibition at 1 µM turned out to be 71%.
With `COc1ccc(N(C)C(=O)Cn2c(=O)oc3ccc(-c4ccncc4)cc32)cc1`, the solubility was 130 µg/mL (≈ 334 µM) in data set [1] and < 1 µg/mL in [2]. Also, in [3], the remaining at 0.5 h, 1 µM was 47%. In data set [4], the inhibition was 2%. The Ki in data set [5] came to 17 nM.
`CN(C(=O)Cn1c(=O)oc2ccc(-c3ccc(OC(F)(F)F)cc3)cc21)c1ccccc1`: the solubility in data set [1] and in data set [2] was < 1 µg/mL throughout.
In the case of `CN(C(=O)Cn1c(=O)oc2ccc(-c3ccccc3)cc21)c1cccnc1`, the concentration in solution in [1] (solubility) came to 180 µg/mL (≈ 501 µM). Also, in data set [7], the IC50 is > 1000 nM.
The compound `CN(C(=O)Cn1c(=O)oc2ccc(-c3ccncc3)cc21)c1ccc(OC(F)(F)F)cc1` showed a Ki in data set [5] of 23 nM.
On to `CN(C(=O)Cn1c(=O)oc2ccc(-c3cccnc3)cc21)c1ccc(OC(F)(F)F)cc1`, for which the IC50 in [7] is > 1000 nM. In addition, the inhibition in [4] amounted to 0%. The affinity in [5] corresponds to a Ki of 26 nM.
`CCN(C(=O)Cn1c(=O)oc2ccc(-c3cccnc3)cc21)c1ccccc1`: the remaining at 0.5 h, 1 µM in [3] amounted to 0%. For the same compound, the inhibition in data set [4] turned out to be 21%. The compound further registered a Ki in data set [5] of 4.4 nM.
Turning to `CN(C(=O)Cn1c(=O)oc2ccc(-c3ccncc3)cc21)c1ccccc1`, the solubility in [1] was 730 µg/mL (≈ 2030 µM); in data set [2] it was 1 µg/mL (≈ 2.78 µM).

Usually solubility stands for how much of the substance goes into solution per volume. For orientation: inhibition means the change of the read-out against control, counted positive when it falls. As a reminder, the Ki is a dissociation constant, usually derived from enzyme kinetics or from competition with a known ligand. The IC50 is the concentration needed to halve the response being measured. Low values mean inhibition by little substance, high ones a need for much substance.
